Compound activity (PubChem BioAssay)
Autophagy HCS: autophagy modulators in MEF cells, primary screen, imaging, high-content, MEF GFP-LC3; MEF GFP-LC3 puncta imaging; test concentration mostly 10 µM; calls only at 10 µM (by protocol); 0.98% of 190,000 active;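 active = percentage of spot-positive cells more than 3 SD above its plate mean, without a fluorescence outlier flag or 80% toxicity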
MT stabilize HCS: microtubule stabilizers in HeLa cells, primary screen, imaging, high-content imaging; HeLa tubulin immunostaining HCS, 24 h; share of cells brighter than vehicle mean+2SD; % tubulin-high responders, % at 10 µM; 0.83% of 200,000 active; AID 2205, 2009;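 active = plate Z-score above 3 for both tubulin-high and condensed-nucleus cell shares, with cell loss under 80%, at 10 µM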;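 also: anti alpha tubulin signal scored within the nucleus-defined area of each cell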
L major viab: Leishmania major promastigote growth inhibition, primary screen; Leishmania major promastigotes, resazurin fluorescence viability; inhibition, % at 10 µM; 9% of 200,000 active; AID 1063, 2008; in the data active = inhibition above about 50%;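 also: promastigotes grown with compound for 44 hours at 28 °C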
CHOP inh: inhibitors of CHOP promoter induction, primary screen, cell-based, unfolded protein response, luciferase reporter | CHO-K1 CHOP-promoter luciferase, tunicamycin-induced, 15-18 h | inhibition, % at 10 µM | 3.8% of 220,000 active;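 active = compounds that reduced the stress-induced luciferase reporter signal by more than about 70% of percent inhibition, limit read from the data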
bCat nuc transl: modulators of beta-catenin nuclear translocation, primary screen, imaging, HeLa cells, immunofluorescence, high-content. nuclear translocation activity, % at 5 µM. 0.3% of 190,000 active;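 active = nuclear translocation activity above 50% at 5 µM, with a well cell count of 50 or more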;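 also: per-cell ratio of nuclear to cytoplasmic median beta-catenin stain intensity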
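System: Human HeLa cells, endogenous beta-catenin | Compound dosing: 5 µM primary, 0.02–20 µM confirmation | Timing: 24 h compound exposure at 37°C, 5% CO2 | Measured by: Fluorescence imaging of beta-catenin antibody stain plus DAPI | Read-out basis: % activation of per-cell nuclear versus cytoplasmic median beta-catenin signal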
Dynein transport: inhibitors of GR-EGFP nuclear translocation, primary screen, dynein cargo transport inhibitor project, imaging, high-content, 3617.4 mouse cells. test concentration mostly 20 µM; stimulated with dexamethasone, 1 µM; active compounds read low. z-score, hits read low. 0.47% of 220,000 active. AID 1381, 2008;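 active = plate z-score of nuclear minus cytoplasmic receptor signal below a set negative limit, without overly bright fluorescence or cell loss, cut at about -3.5 in these data, passing the limit was not always enough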;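 also: z-score of nuclear minus cytoplasmic ring GR-EGFP intensity difference per well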
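medium = tetracycline-free induction medium containing charcoal-stripped FBS | probe or stimulus = dexamethasone, 1.0 µM final | timing = 48 h induction, then 1 h compound, then 30 min agonist, 37 °C | detection = automated 10x imaging of fixed Hoechst-stained cells | read-out basis = nuclear versus cytoplasmic GR-EGFP signal, averaged per well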
Hits are given with their value; – = inactive; · = not tested or not shown; + = active, no number. In the library only some 12% were active in any assay of this set; here they are far more common.

SMILES	Autophagy HCS	MT stabilize HCS	L major viab	CHOP inh	bCat nuc transl	Dynein transport
CCCSc1nc(O)c(C(c2ccc(OC)c(O)c2)c2c(O)nc(SCCC)n(C)c2=O)c(=O)n1C	–	–	–	–	·	–
CN(C1CCCC1)C1CCN(C(=O)CNC(=O)/C=C/c2cccc(C(F)(F)F)c2)CC1	–	–	76.3	–	–	–
O=C(N/N=C/c1c(O)n(Cc2ccco2)c(=O)[nH]c1=O)c1ccccc1	·	·	·	–	–	–
O=C(NCC(c1cccnc1)N1CCN(c2ccccc2)CC1)c1ccc2c(c1)OCO2 (centres undefined)	–	–	88	–	·	–
CCOc1ccccc1N1CCN(C(=O)C2c3ccccc3Oc3ccccc32)CC1	–	40	–	–	60	–
C=CCn1c(=NC(=O)c2sc3ccccc3c2Cl)sc2cc(S(N)(=O)=O)ccc21	–	–	–	82.0	–	–
CCOC(=O)c1cc(CC)sc1NC(=O)CC1Sc2ccc(C(F)(F)F)cc2NC1=O (centres undefined)	–	–	–	82	–	–
c1ccc(-c2cc(-c3ccncc3)nc3ccc4ccccc4c23)cc1	–	–	–	89	–	–
O=C(Nc1ccc(N2CCCC2)cc1)c1ccccc1F	–	–	100.1	–	–	–
O=S(=O)(NCc1c(Cl)cccc1Oc1ccccc1)c1ccc(F)cc1	·	·	·	–	–	–
Cc1ccc(C(=O)N2CCSCC2)cc1	–	–	–	–	·	–
COC(=O)C1CCN(Cc2ccc(C)cc2)CC1	–	–	90.8	–	–	–
C/C(=C\C(=O)O)C12CC3CC(CC(C3)C1)C2	–	–	–	–	–	–
Cc1ccc(-c2nnc(-c3ccc4c(c3)OCO4)o2)cc1	–	–	–	–	–	–
COc1cccc(-n2nnc3c(=O)n(CC(=O)N4CCCc5ccccc54)cnc32)c1	–	–	71	–	–	–
CCOC(=O)c1nc2sc3c(c2c(=O)n1C(C)C(=O)OCC)CCCC3 (centres undefined)	–	–	–	–	–	–
COc1ccc(C2SCC(=O)N2CC23CC4CC(CC(C4)C2)C3)cc1 (centres undefined)	–	–	–	86	–	–
CCOC(=O)c1cc2c(=O)n3ccccc3nc2n(C(C)C)c1=NC(=O)c1c(-c2c(F)cccc2Cl)noc1C	–	–	98.6	–	–	–
C=C(C)COc1ccc(-c2[nH]ncc2Oc2ccc(OC)cc2)c(O)c1	·	·	·	–	–	–
COC(=O)c1ccc(C(=O)OC)c(NC(=S)N2CCN(c3cccc(Cl)c3)CC2)c1	–	–	74	–	·	–
COc1cccc(NC(=O)C(=O)NCc2ccncc2)c1	–	–	–	–	–	–
O=C(NCC(c1cccnc1)N1CCN(c2ccc(F)cc2)CC1)OCc1ccccc1 (centres undefined)	–	–	99.2	–	·	–
O=c1oc(-c2ccccc2NS(=O)(=O)c2ccc3ccccc3c2)nc2ccccc12	–	–	92	–	–	–
CN1CCCN(Cc2nc(-c3ccc(Cl)cc3)no2)CC1	–	–	93	–	–	–
CCn1c(SCC(=O)Nc2nc3ccccc3s2)nnc1-c1ccc(Br)cc1	–	–	–	–	–	–
SMILES	Autophagy HCS	MT stabilize HCS	L major viab	CHOP inh	bCat nuc transl	Dynein transport
Cc1ccc(NC(NC(=O)c2cccs2)C(Cl)(Cl)Cl)cc1 (centres undefined)	–	–	71.4	–	–	–
c1ccc(-c2ccccc2OCCOCCN2CCNCC2)cc1	–	–	82	–	–	–
CCOc1ccc(OCC)c(NC(=O)CSc2nc3cccnc3n2C)c1	–	–	–	–	–	–
Cc1nc(N)nc(N)c1/C=C/C(C)(C)c1ccc(Cl)cc1	–	–	100.4	76.9	–	–
CCOC(=O)c1c(C)n(C)c2ccc(OC(=O)c3ccc(N4C(=O)CCC4=O)cc3)cc12	–	–	–	–	–	–
CCOC(=O)C1=NN(c2ccc(OC)cc2)C(c2ccccc2)CC1=O (centres undefined)	–	–	61	–	–	–
COC(=O)CSc1nc2cc3c(cc2cc1C)OCO3	–	–	–	–	–	–
CCOC(=O)c1sc(Nc2ccc(OCC)cc2)nc1C	–	–	–	73.2	–	–
CC(C)C(=O)N1CCN(c2ccc(NC(=O)c3ccc([N+](=O)[O-])o3)cc2)CC1	+	–	99	–	–	–
CN(C)S(=O)(=O)c1ccc(C(=O)Nc2nc(-c3cccs3)cs2)cc1	–	–	–	·	·	–
CCn1c(NC(=S)Nc2ccccc2)nc2ccccc21	–	–	84	–	–	–
CCOC(=O)C1CCCN(C(=O)c2ccc(Cl)c(S(=O)(=O)N3CCCCCC3)c2)C1 (centres undefined)	–	–	–	–	–	–
CCN(CC)CC(=O)NN=C(c1ccccc1)c1ccccc1	–	–	–	–	–	–
COc1ccc2nc(NC(=O)CC3Oc4ccccc4NC3=O)sc2c1 (centres undefined)	·	·	·	75	–	–
O=C1CC(c2ccccc2Cl)c2c(sc3c(=O)[nH]c(CCl)nc23)N1 (centres undefined)	·	·	·	–	–	–
CC1(C)CC2CC(C)(CN2C(=O)COc2cccc3ccccc23)C1 (centres undefined)	–	–	–	91	–	–
N#Cc1cc2c(nc1SCC(=O)Nc1sc3c(c1C#N)CCC3)CCCC2	–	–	55.4	–	–	–
COc1ccc(NC(=O)CC2C(=O)N(CCc3ccccc3)C(=S)N2Cc2cccnc2)cc1 (centres undefined)	–	–	84.9	–	–	–
Cc1ccc(-c2noc(CSc3nnc(Cc4ccccc4)n3-c3ccc(Cl)cc3)n2)cc1	–	–	–	80.8	·	–
Cc1ccc(C(C[N+](=O)[O-])c2c(N)n(C)c(=O)n(C)c2=O)cc1 (centres undefined)	·	·	·	–	–	–
CN(C)C(CNC(=O)CSc1nnc(-c2ccco2)o1)c1ccccc1 (centres undefined)	–	–	–	–	·	–
O=C(Nc1nc2ccccc2[nH]1)c1ccc([N+](=O)[O-])cc1	–	–	–	–	–	–
CCN(CC)S(=O)(=O)c1ccc(C)c(NC(=S)NC2CCCCC2)c1	·	·	·	–	–	–
CC1=NN(C(=O)CSCc2ccccc2)C(O)(c2ccc(F)cc2)C1 (centres undefined)	–	–	98.6	–	–	–
N#CC1=C(N)SC(N)=C(C#N)C1c1ccnc2ccccc12	–	–	–	–	–	–
Cc1ccc(NC(=O)CN2CCN(CCN=CC3=C(O)CC(c4ccc(C)cc4)CC3=O)CC2)cc1 (centres undefined)	–	–	–	–	–	–
